Source: ChEMBL document CHEMBL1150222, “Benzophenones and xanthones with isoprenoid groups from Cudrania cochinchinensis” (J Nat Prod, 2001)

Key:
[1] = tested on: HSC-2; experiment: Selectivity ratio CC50 for HGF to CC50 for human HSC-2 cells
[2] = tested on: HSC-2; experiment: Cytotoxicity against human HSC2 cells; assay type: functional
Outline: (§1)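 Human oral squamous carcinoma HSC-2 cells and normal human gingival fibroblasts (HGF) were incubated 24 h with compound added in EtOH (final EtOH in medium below 1%). Viable cells were read as A540 against untreated controls. CC50 is reported in mM as the mean of duplicate determinations.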

[3] = Cytotoxicity against HGF cells; assay type: cell-based; conditions: human; outline: as §1

Row | SMILES | Ratio [1] | CC50 [2] | CC50 [3]
1 | CC1(C)C=Cc2c(cc3oc4c(O)cccc4c(=O)c3c2O)O1 | >1.4 | 480 µM | > 650 µM
2 | CC(C)=CCc1c(O)cc2oc3ccc(O)cc3c(=O)c2c1O |  | > 640 µM | > 640 µM
3 | COc1cc(-c2coc3cc(O)cc(O)c3c2=O)ccc1O [3'-O-METHYLOROBOL] | >4.2 | 160 µM | > 670 µM
4 | CC1(C)C=Cc2c(cc3occ(-c4ccc(O)cc4)c(=O)c3c2O)O1 [ALPINUMISOFLAVONE] | >1.5 | 400 µM | > 600 µM
5 | C=CC(C)(C)c1c(O)cc2oc3c(O)c(O)cc(CC=C(C)C)c3c(=O)c2c1O [ALVAXANTHONE] | 1.1 | 22 µM | 25 µM
6 | COc1c2ccoc2cc2oc(=O)ccc12 [BERGAPTEN] | >1.3 | 720 µM | > 930 µM
7 | COc1cc(O)c(C(=O)c2cccc(O)c2CC=C(C)C)c(O)c1 [CUDRANONE] | >1.5 | 400 µM | > 610 µM
8 | CC(C)=CCc1c(O)cccc1C(=O)c1cc2c(cc1O)OC(C)(C)C=C2 [CUDRAPHENONE A] | 2.5 | 170 µM | 430 µM
9 | CC(C)=CCc1cc(C(=O)c2cccc(O)c2CC=C(C)C)c(O)cc1O [CUDRAPHENONE B] | 2.5 | 36 µM | 90 µM
10 | CC(C)=CCc1c(O)cccc1C(=O)c1c(O)cc(O)c2c1OC(C)(C)C=C2 [CUDRAPHENONE C] | 2.1 | 92 µM | 190 µM
11 | CC(C)=CCc1c(O)cccc1C(=O)c1c(O)cc(O)c(CC=C(C)C)c1O [CUDRAPHENONE D] | 3.7 | 52 µM | 190 µM
12 | CC1Oc2cc3oc4c(O)c5c(cc4c(=O)c3c(O)c2C1(C)C)C=CC(C)(C)O5 (centres undefined) [GERONTOXANTHONE A] |  | > 510 µM | > 510 µM
13 | C=CC(C)(C)c1c(O)cc2oc3c(O)c4c(cc3c(=O)c2c1O)C=CC(C)(C)O4 [GERONTOXANTHONE B] | >1.3 | 390 µM | > 510 µM
14 | CC(C)=CCc1cc2c(=O)c3c(O)c4c(cc3oc2c(O)c1O)OC(C)C4(C)C (centres undefined) [GERONTOXANTHONE G] |  | > 510 µM | > 510 µM
15 | CC(C)=CCc1c(O)cc(O)c2c(=O)c3c(CC=C(C)C)c(O)ccc3oc12 [GERONTOXANTHONE H] | 1.7 | 120 µM | 200 µM
16 | C=CC(C)(C)c1c(O)c(CC=C(C)C)c(O)c2c(=O)c3ccc(O)c(O)c3oc12 [GERONTOXANTHONE I] | >1.1 | 430 µM | > 510 µM
17 | C=CC(C)(C)c1c(O)cc2oc3c(O)c(O)c(CC=C(C)C)cc3c(=O)c2c1O [ISOALVAXANTHONE] | 1.6 | 35 µM | 58 µM
18 | C=CC(C)(C)c1c2c(c(O)c3c(=O)c4ccc(O)c(O)c4oc13)C=CC(C)(C)O2 [MACLURAXANTHONE] |  | > 510 µM | > 510 µM
19 | O=C1C[C@@H](c2ccc(O)cc2)Oc2cc(O)cc(O)c21 [NARINGENIN] | >1.3 | 550 µM | > 740 µM
20 | CC(C)=CCc1c(O)cc(O)c2c1OC(c1ccc(O)cc1)CC2=O (centres undefined) [SOPHORAFLAVANONE B] | 1.5 | 130 µM | 190 µM
21 | CC(C)=CCc1c(O)cc2occ(-c3ccc(O)cc3)c(=O)c2c1O [WIGHTEONE] | 2.1 | 120 µM | 250 µM
